The target in the experiment is T1, Aromatic-L-amino-acid decarboxylase (Homo sapiens, UniProt P20711).
T1 sequence (P20711 whole entry): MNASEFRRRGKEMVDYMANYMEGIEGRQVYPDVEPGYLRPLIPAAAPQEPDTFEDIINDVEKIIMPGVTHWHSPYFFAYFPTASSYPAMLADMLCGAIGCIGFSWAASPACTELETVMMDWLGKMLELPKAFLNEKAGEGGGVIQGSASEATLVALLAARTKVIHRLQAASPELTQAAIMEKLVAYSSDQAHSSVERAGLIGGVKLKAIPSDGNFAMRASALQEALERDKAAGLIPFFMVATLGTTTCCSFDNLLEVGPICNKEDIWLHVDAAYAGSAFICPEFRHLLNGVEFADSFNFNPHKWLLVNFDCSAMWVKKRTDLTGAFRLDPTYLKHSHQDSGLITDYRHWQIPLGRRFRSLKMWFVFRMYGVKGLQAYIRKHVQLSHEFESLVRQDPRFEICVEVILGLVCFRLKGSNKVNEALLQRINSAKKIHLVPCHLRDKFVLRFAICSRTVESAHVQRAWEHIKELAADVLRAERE
Nature of the experiment: Inhibition of recombinant human DOPA decarboxylase assessed as inhibition of dopamine production after 30 mins by HPLC method. The procedure, abridged:
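Recombinant human enzyme reacted with L-DOPA (1 mM final) and PLP cofactor in pH 6.8 buffer, enzyme […] final, with or without compound, 37 °C for 30 min; stopped by heating at 100 °C for 2 min. Dopamine formed quantified by HPLC, 0.2% formic acid/methanol 9:1 eluent, UV 280 nm. IC50 from dose-response curves, 6 concentrations, each in duplicate.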

Take `COc1ccc2c(c1)c[n+](C)c1ccc(OC)cc21`: the IC50 (read-out: IC50) was found to be 190 µM. `COc1ccc2c(c1)c1cc(OC)c(OC)cc1c[n+]2C`: the IC50 (read-out: IC50) amounted to 1170 µM. Same read-out and setting: with `COc1ccc2c(c1)c[n+](C)c1ccc(O)cc21` the figure was 120 µM. Same read-out and setting: with `COc1cc2c[n+](C)c3ccccc3c2cc1OC` the figure was 3500 µM; with `C[n+]1cc2ccccc2c2ccccc21`, 400 µM; with `COc1cc2c[n+](C)c3ccc(F)cc3c2cc1OC`, 2690 µM. On the same count and under the same terms, under `COc1cc2c[n+](C)c3ccc(Cl)cc3c2cc1OC` stands 1390 µM; under `COc1cc2c[n+](C)c3ccc(C)cc3c2cc1OC`, 1490 µM. Take `COc1ccc2c(c1)c[n+](C)c1ccccc21`: the IC50 (read-out: IC50) was determined as 950 µM. The same measure, in the same setting: with `COc1ccc2c(c1)c[n+](C)c1ccc(F)cc21` the figure was 570 µM; with `COc1ccc2c(c1)c[n+](C)c1ccc(Cl)cc21`, 930 µM; with `COc1ccc2c(c1)c[n+](C)c1ccc(C)cc21`, 600 µM. Take `COc1ccc2cc3[n+](cc2c1OC)CCc1cc2c(cc1-3)OCO2` [BERBERINE]: the IC50 result is on record as “Not Active”.

Regarding `COc1ccc2c(c[n+](C)c3c4cc5c(cc4ccc23)OCO5)c1OC` [CHELERYTHRINE], the IC50 (read-out: IC50) is 1280 µM. With `CN1Cc2c(ccc3c2OCO3)-c2ccc3cc4c(cc3c21)OCO4` [DIHYDROSANGUINARINE], the IC50 entry is reported as “Not Active”. Regarding `COc1cc2c[n+](C)c3c4cc5c(cc4ccc3c2cc1OC)OCO5` [NITIDINE], the IC50 (read-out: IC50) worked out at 1340 µM. Consider `C[n+]1cc2c3c(ccc2c2ccc4cc5c(cc4c21)OCO5)OCO3` [SANGUINARIUM CHLORIDE], for which the IC50 (read-out: IC50) was determined as 200 µM.

For orientation: IC50 means the point on the concentration scale where inhibition reaches its midpoint.

(Values after ChEMBL document CHEMBL3286121, “Synthesis of 5-methyl phenanthridium derivatives: a new class of human DOPA decarboxylase inhibitors” (Bioorg Med Chem Lett, 2014).)
